Screens from PubChem.
Ecoli WT expand = E. coli BW25113 growth inhibition, expanded screen; actives 0.15% (n = 98,000); growth inhibition, % at 100 µM; AID 710; OD600 absorbance;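 active means growth inhibition above about 50% at one test dose, limit read from the data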;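 further: growth measured after 20 h incubation at 37 °C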
PostGolgi ctrl = growth of the yeast control strain, post-Golgi counter-screen; actives 5% (n = 98,000); AID 738; efflux-deficient yeast background strain, growth absorbance A615, 16 h; inhibition, % at 10 µM
PostGolgi yeast = growth inhibition of a yeast mutant, post-Golgi transport screen; post-Golgi transport phenotypic cell assay; inhibition, % at 10 µM; AID 739; actives 0.9% (n = 98,000);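 further: yeast cells grown in 1536-well plates; yeast grown about 18 h at 30C before absorbance read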
Candida biofilm = kills Candida albicans biofilms; C. albicans biofilm + clotrimazole, Alamar Blue; inhibition, % at 6 µM; actives 0.14% (n = 85,000);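 active means inhibition above 20%; inactive means inhibition below 20%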;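 further: preformed 24 hr biofilms exposed to compound for 48 hr; 0% = biofilm without compound and 100% = blank killed by clotrimazole plus chlorhexidine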
Pyk2 oligo antag = Pyk2 (human) oligomerization antagonism; Q14289; Q293 cells, Pyk2 FERM NanoBiT luminescence; active compounds read low; z-score (the deposit names both 25 µM and 10 µM); actives 0.83% (n = 99,000);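 active means Z-score of -3 or lower, scaled per plate to the spread of control and sample wells; inactive means z-score above -3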;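 further: negative z-score means lost luminescence so less FERM oligomerization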
tolC growth inh = blocks growth of E. coli BW25113 tolC mutant. OD615. growth inhibition, % at 10 µM (by protocol). actives 2.2% (n = 65,000). AID 573;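 active means growth inhibition at or above a cutoff equal to the mean over every tested compound plus 3 SD, cut at about 60% in these data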;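 further: growth measured after 20 h incubation at 37 °C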
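Test system: E. coli BW25113 ΔtolC::kan bacteria | Medium: Kanamycin-containing LB broth (50 µg/mL) | Dosing: One dose of 10 µM final | Times: 20 h incubation with compound, 37 °C | Detection: Optical density read at 615 nm | Read-out basis: Percent growth inhibition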
The depositor's hits bear a star; / = no result shown. Most compounds without a hit are left out; they make up all but 6.5% or so of the library. Unless noted, no stated cut-off is given here; in the data, active means inhibition above about 30%; inactive means the rest.

SMILES | Ecoli WT expand | PostGolgi ctrl | PostGolgi yeast | Candida biofilm | Pyk2 oligo antag | tolC growth inh
COc1ccc(Cc2nc(C(=O)NCc3ccccc3OC)cs2)cc1 | -13 | 35* | 1 | / | -1.2 | /
CCC1(C)Cc2ccccc2-c2nc(NCCO)n(-c3ccccc3)c(=O)c21 (stereo not drawn) | / | / | / | -3 | -1.8 | 0
CCOc1nnnc2c1sc1nc(N3CCOCC3)c3c(c12)CC(C)(C)OC3 | / | / | / | 3 | / | 9
C=CCn1c(SCC(O)Cn2c3ccccc3c3ccccc32)nnc1-c1ccco1 (stereo not drawn) | -22 | 46* | -8 | 1 | -1.7 | 81*
Cc1cc(C)c2c(N)c3ccccc3nc2n1 | 52* | 2 | 4 | / | 2.1 | /
O=C1/C(=C/c2ccncc2)SC(=S)N1C1CCS(=O)(=O)C1 (stereo not drawn) | 54* | 5 | 2 | / | 0.12 | /
Cc1ccc(OCCNC(=O)Cn2cnc3c(=O)n(C)c(=O)n(C)c32)cc1C | / | / | / | 7 | 0.13 | /
Cc1ccc(Cl)cc1NC1=NC(=S)N(C(C)C)C12CCCCC2 | / | / | / | 8 | 0 | /
COC(=O)c1cc2sccc2n1CC(=O)N1CCCc2ccccc21 | -8 | 14 | 11 | 0 | 0.66 | 12
Cc1c(NC(=O)c2cc3ccccc3oc2=O)c(=O)n(-c2ccccc2)n1C | -4 | 4 | 5 | / | 0.33 | /
CCNC(=O)CN(c1ccc(C)cc1)S(=O)(=O)c1ccccc1 | 7 | 5 | -2 | 4 | -0.31 | /
O=C(NCc1ccc2c(c1)OCO2)c1ccc(-c2ccc(Cl)cc2)o1 | -21 | 70* | 16 | 4 | 0.66 | 79*
CC(=O)n1c2c(c3ccccc31)OC(N)=C(C#N)C2c1ccc(C(C)C)cc1 (stereo not drawn) | -2 | 34* | 18 | / | 0.9 | /
Cc1ccccc1NS(=O)(=O)c1cc(C(=O)N2CCc3ccccc3C2)ccc1C | -6 | 14 | 0 | / | -1.6 | /
CCOC(=O)C1CCN(C(c2cc3c(C)ccc(C)c3[nH]c2=O)c2nnnn2C2CCCCC2)CC1 (stereo not drawn) | -7 | 30* | 5 | / | -0.17 | 35
Cc1ccccc1NS(=O)(=O)c1ccc(F)cc1 | 7 | 2 | 2 | 10 | 0.08 | 6
COc1cccc(-n2c(SCC(=O)NCCc3ccccc3)nnc2-c2ccoc2C)c1 | -10 | 5 | -6 | 8 | -1.6 | 15
O=S(=O)(c1cc(F)cc(F)c1)N1CCN(c2ncccn2)CC1 | 5 | 13 | 3 | 2 | 0.65 | 3
CC(C)NC(=O)CSc1nc(Cc2cccs2)nc2ccccc12 | 4 | 0 | 1 | / | -0.67 | /
O=C(COc1cccc2ccccc12)N1c2ccccc2CCc2ccccc21 | -17 | 32* | 18 | / | -0.52 | /
CC1CCCN(S(=O)(=O)c2ccc(NC(=O)Cn3nnc(-c4ccccc4F)n3)cc2)C1 (stereo not drawn) | -11 | 4 | 1 | 3 | -0.93 | 64*
O=C(CCCn1c(=S)[nH]c2ccccc2c1=O)N1CCN(c2cccc(Cl)c2)CC1 | -5 | 4 | 9 | 2 | -3* | /
O=c1n(-c2ccccc2)c(=O)n(Cc2ccccn2)n1Cc1ccccn1 | 0 | 0 | 3 | 7 | 0.41 | -6
Oc1cccc(-c2nc3c4c(ncn3n2)-c2ccccc2CC42CCCC2)c1 | -13 | 22 | 3 | / | -3.1* | /
c1ccc(-n2ncc3c(N4CCN(CCOc5cccc6ccccc56)CC4)ncnc32)cc1 | -12 | 32* | 1 | 2 | -0.32 | /
SMILES | Ecoli WT expand | PostGolgi ctrl | PostGolgi yeast | Candida biofilm | Pyk2 oligo antag | tolC growth inh
CCOC(=O)c1cc(-c2ccc(N)cc2)sc1N | 4 | 6 | 6 | -2 | -0.68 | 24
CC(C)(C)c1csc(NC(=O)c2ccc3nccnc3c2)n1 | 8 | 19 | -3 | 8 | -0.42 | /
COc1ccccc1-c1ccc(=O)n(CC(=O)NC(C)(C)C)n1 | -5 | 2 | 19 | / | -0.44 | -3
COc1ccc2c(c1)SCC(=O)N2C | / | / | / | 9 | 1.1 | /
COc1cccc(N2CC(C(=O)NC3CCCCC3)CC2=O)c1 (stereo not drawn) | -6 | 2 | 2 | 1 | -0.15 | -4
CC(=O)Nc1nc(SCCCc2ccccc2)n[nH]1 | 4 | 9 | -4 | 0 | -0.07 | 2
COc1ccccc1NC(=O)c1nn(C)cc1Br | 2 | 36* | -6 | 7 | -0.67 | /
CC(=O)c1c(C)[nH]c(C(=O)N2c3ccccc3CC2C)c1C (stereo not drawn) | 6 | 5 | 1 | 27* | / | 9
CC(=O)Oc1c(Cl)cc(Cl)cc1/C=C/c1ccc2ccccc2n1 | -12 | 54* | -5 | / | -2.8 | /
COc1ccc(CC(=O)Nc2cccc(-c3nnc(-c4ccco4)o3)c2)cc1 | -10 | 15 | 14 | / | -0.22 | -1
[O-][n+]1onc2c1CCc1nnc(-c3ccccc3)cc1-2 | 5 | 32* | 3 | 6 | 0.02 | -7
N/C(Cc1ccc(Cl)cc1)=N\OC(=O)C1CCCCC1 | / | / | / | / | -0.37 | /
COC(=O)c1ccc2c(=O)n(CC3CCCO3)c(SCC(=O)Nc3ccccc3OC)nc2c1 (stereo not drawn) | -10 | 33* | -9 | -4 | -1.8 | 16
COc1ccc(NS(=O)(=O)c2ccc(SC)cc2)c(OC)c1 | -6 | 13 | 3 | 3 | -0.31 | /
O=C(NCc1ccco1)c1cc(C(=O)C2CC2)c[nH]1 | 2 | 0 | 12 | / | -0.29 | /
OC(CC1CC12c1ccccc1-c1ncccc12)(c1ccccc1)c1ccccc1 (stereo not drawn) | -2 | 45* | 0 | 5 | -1.1 | /
c1ccc(-c2nc(N3CCN(c4ccccc4)CC3)nc(-n3ccnc3)n2)cc1 | -17 | 54* | 5 | 1 | -1.7 | 17
Cc1ccc(Cn2ccc(=O)c(OCc3c(Cl)cccc3Cl)c2C)cc1 | 1 | 48* | 4 | 2 | -1.4 | /
COc1ccc(-c2cc(C(=O)N3CC4(C)CC3CC(C)(C)C4)no2)cc1 (stereo not drawn) | -4 | 34* | -11 | -1 | 0.65 | 65*
CCOC(=O)c1[nH]c2ccccc2c1CCCN1C(=O)c2ccccc2C1=O | -3 | 17 | 4 | 6 | -3* | /
Clc1ccc2c(Cl)c(-c3nnc(-c4ccccc4)o3)sc2c1 | / | / | / | 8 | / | /
CCOc1ccc(N/C(SC)=C(/C#N)C(N)=O)cc1 | -9 | -14 | 0 | 4 | -0.17 | -13
O=C(C1CCCCC1)N1CCC(c2nc3c(nnn3Cc3c(F)cccc3Cl)c(=O)[nH]2)CC1 | / | / | / | 6 | 0.68 | 89*
CCN(c1cccc(C)c1)S(=O)(=O)c1cnc[nH]1 | -2 | 8 | -2 | 5 | 0.49 | /
Cc1ccc2nc(NC(=O)CCNS(=O)(=O)c3ccc(Br)s3)sc2c1 | -13 | 42* | 4 | 4 | -0.53 | 54
CC1CCCCC1n1c(=S)[nH]c2ccccc2c1=O (stereo not drawn) | -2 | 53* | 7 | 5 | -1.4 | 100*
O=C1Cc2ccccc2N1c1ccccc1 | / | / | / | 10 | 0.74 | 8
c1coc(CN(Cc2cccs2)Cc2nnnn2C2CCCCC2)c1 | 2 | 25 | -4 | 5 | -0.03 | 95*
